Entries after “also recorded” stand apart in the source; their conditions may differ. Where two headings read alike, the source gives them in different places.
What was measured:
[1] = tested on: S. typhimurium tester strains (TA98, TA100, and TA102); assay: Ames test, overall over three strains; type: cell-based, Salmonella typhimurium
zebrafish embryos = details: cited from earlier work
MCF-7 cells [2] = assay: MCF-7 cell proliferation assay; type: cell-based, human
Summary of the method: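 MCF-7 cells exposed to test compound or E2 at six concentrations from 10–12 to 10–7 M in EA-free medium. Proliferation read as MTT product absorbance at 570 nm. Three independent trials, each in triplicate. % RME2 = 100 × (OD test − OD VC)/(max OD E2 − OD VC). EC50 from curve fitting. EEF = EC50 of E2/EC50 of sample. One-way ANOVA with Dunnett's test versus E2 at each concentration.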

S. typhimurium TA100 = assay: Ames test, strain TA100; type: cell-based, Salmonella typhimurium
chicken embryo = assay: Chicken embryonic assay; type: in vivo; details: egg injection, day 18
ERβ = details: competing with E2; cited from earlier work
MCF-7 cells [3] = details: proliferative activity at 10^–7 to 10^–5 M; cited from earlier work
S. typhimurium TA98 = assay: Ames test, strain TA98; type: cell-based, Salmonella typhimurium
S. typhimurium = details: incorporation or preincubation Ames assays, 10–3333 μg/plate; cited from earlier work
ERα = details: competing with E2; cited from earlier work
[4] = TA100 +S9, 5 × 10^–2 pmol/plate
[5] = TA100 +S9, 5 × 10^–3 pmol/plate
[6] = TA100 +S9, 5 × 10^–4 pmol/plate
[7] = TA100 +S9, 5 × 10^–5 pmol/plate
[8] = TA100 -S9, 5 × 10^–2 pmol/plate
[9] = TA100 -S9, 5 × 10^–3 pmol/plate
[10] = TA100 -S9, 5 × 10^–4 pmol/plate
[11] = TA100 -S9, 5 × 10^–5 pmol/plate
[12] = higher dose (0.5 mM: 450–500 μg/kg; E2 0.1 mM: 91 μg/kg)
[13] = lower dose (0.05 mM: 45–50 μg/kg; E2 0.01 mM: 9.1 μg/kg)
[14] = TA102 +S9, 5 × 10^–2 pmol/plate
[15] = TA102 +S9, 5 × 10^–3 pmol/plate
[16] = TA102 +S9, 5 × 10^–4 pmol/plate
[17] = TA102 +S9, 5 × 10^–5 pmol/plate
[18] = TA102 -S9, 5 × 10^–2 pmol/plate
[19] = TA102 -S9, 5 × 10^–3 pmol/plate
[20] = TA102 -S9, 5 × 10^–4 pmol/plate
[21] = TA102 -S9, 5 × 10^–5 pmol/plate

Structure (SMILES): O=c1c(-c2ccc(O)cc2)coc2cc(O)cc(O)c12 [genistein]
- Ames test outcome (signs of mutagenicity) ([1]; 5 × 10^–5 to 50 pmol/plate, with or without S9): did not significantly increase numbers at any strains and test concentrations; also recorded: did not demonstrate such a sign
- max MI value ([1]; highest MI from test range 5 × 10^–5 to 50 pmol/plate): 1.2
- developmental toxicity in zebrafish model (zebrafish embryos; at 1–50 μM): showing developmental toxicity
- survival rate for zebrafish embryos (zebrafish embryos; exposure at 0.025 to 0.1 mM): significantly decreased the survival rate
- EEF (estradiol equivalent factor) (MCF-7 cells [2]; EC50 of E2 divided by that of the test compound): 0.08
- EC50 (MCF-7 cells [2]; Homo sapiens, MCF7): 0.12 nM
- max % RME2 (MCF-7 cells [2]; highest % RME2 (relative maximum % E2) in test range 10^–12–10^–7 M): 48%
- MI (S. typhimurium TA100; TA100 +S9, 0.5 pmol/plate): 1.0
- number of revertants/plate (M ± SD) (S. typhimurium TA100; TA100 +S9, 0.5 pmol/plate): 307 ± 7 revertants/plate
- MI (S. typhimurium TA100; TA100 +S9, 5 pmol/plate): 0.9
- number of revertants/plate (M ± SD) (S. typhimurium TA100; TA100 +S9, 5 pmol/plate): 301 ± 13 revertants/plate
- MI (S. typhimurium TA100; TA100 +S9, 50 pmol/plate): 0.9
- number of revertants/plate (M ± SD) (S. typhimurium TA100; TA100 +S9, 50 pmol/plate): 296 ± 11 revertants/plate
- MI (S. typhimurium TA100; [4]): 1.0
- number of revertants/plate (M ± SD) (S. typhimurium TA100; [4]): 308 ± 8 revertants/plate
- MI (S. typhimurium TA100; [5]): 1.0
- number of revertants/plate (M ± SD) (S. typhimurium TA100; [5]): 313 ± 11 revertants/plate
- MI (S. typhimurium TA100; [6]): 0.9
- number of revertants/plate (M ± SD) (S. typhimurium TA100; [6]): 301 ± 4 revertants/plate
- MI (S. typhimurium TA100; [7]): 0.9
- number of revertants/plate (M ± SD) (S. typhimurium TA100; [7]): 294 ± 6 revertants/plate
- MI (S. typhimurium TA100; TA100 -S9, 0.5 pmol/plate): 1.0
- number of revertants/plate (M ± SD) (S. typhimurium TA100; TA100 -S9, 0.5 pmol/plate): 103 ± 10 revertants/plate
- MI (S. typhimurium TA100; TA100 -S9, 5 pmol/plate): 0.9
- number of revertants/plate (M ± SD) (S. typhimurium TA100; TA100 -S9, 5 pmol/plate): 96 ± 4 revertants/plate
- MI (S. typhimurium TA100; TA100 -S9, 50 pmol/plate): 0.8
- number of revertants/plate (M ± SD) (S. typhimurium TA100; TA100 -S9, 50 pmol/plate): 80 ± 12 revertants/plate
- MI (S. typhimurium TA100; [8]): 0.9
- number of revertants/plate (M ± SD) (S. typhimurium TA100; [8]): 97 ± 11 revertants/plate
- MI (S. typhimurium TA100; [9]): 1.0
- number of revertants/plate (M ± SD) (S. typhimurium TA100; [9]): 100 ± 11 revertants/plate
- MI (S. typhimurium TA100; [10]): 0.9
- number of revertants/plate (M ± SD) (S. typhimurium TA100; [10]): 94 ± 8 revertants/plate
- MI (S. typhimurium TA100; [11]): 1.0
- number of revertants/plate (M ± SD) (S. typhimurium TA100; [11]): 98 ± 6 revertants/plate
- LSI (liver somatic index) (chicken embryo; [12]): 2.12 ± 0.14%
- malformation rate (chicken embryo; [12]): 0.0%
- mortality rate (chicken embryo; [12]): 50%
- number of dead chicken embryo (chicken embryo; [12]): 5
- number of malformation chicken embryo (chicken embryo; [12]): 0
- weights: embryo (chicken embryo; [12]): 23.88 ± 2.02 g
- weights: heart (chicken embryo; [12]): 0.20 ± 0.03 g
- weights: liver (chicken embryo; [12]): 0.50 ± 0.09 g
- LSI (liver somatic index) (chicken embryo; [13]): 2.05 ± 0.44%
- REEW (ratio of embryo to egg weight) (chicken embryo; [13]): 0.41 ± 0.049
- malformation rate (chicken embryo; [13]): 0.0%
- mortality rate (chicken embryo; [13]): 40.0%
- number of dead chicken embryo (chicken embryo; [13]): 4
- number of malformation chicken embryo (chicken embryo; [13]): 0
- weights: embryo (chicken embryo; [13]): 21.96 ± 0.73 g
- weights: heart (chicken embryo; [13]): 0.17 ± 0.01 g
- weights: liver (chicken embryo; [13]): 0.46 ± 0.10 g
- MI (S. typhimurium TA102; TA102 +S9, 0.5 pmol/plate): 1.1
- number of revertants/plate (M ± SD) (S. typhimurium TA102; TA102 +S9, 0.5 pmol/plate): 336 ± 17 revertants/plate
- MI (S. typhimurium TA102; TA102 +S9, 5 pmol/plate): 1.0
- number of revertants/plate (M ± SD) (S. typhimurium TA102; TA102 +S9, 5 pmol/plate): 299 ± 4 revertants/plate
- MI (S. typhimurium TA102; TA102 +S9, 50 pmol/plate): 1.1
- number of revertants/plate (M ± SD) (S. typhimurium TA102; TA102 +S9, 50 pmol/plate): 324 ± 28 revertants/plate
- MI (S. typhimurium TA102; [14]): 1.0
- number of revertants/plate (M ± SD) (S. typhimurium TA102; [14]): 311 ± 18 revertants/plate
- MI (S. typhimurium TA102; [15]): 1.0
- number of revertants/plate (M ± SD) (S. typhimurium TA102; [15]): 312 ± 13 revertants/plate
- MI (S. typhimurium TA102; [16]): 0.9
- number of revertants/plate (M ± SD) (S. typhimurium TA102; [16]): 285 ± 10 revertants/plate
- MI (S. typhimurium TA102; [17]): 0.9
- number of revertants/plate (M ± SD) (S. typhimurium TA102; [17]): 290 ± 4 revertants/plate
- MI (S. typhimurium TA102; TA102 -S9, 0.5 pmol/plate): 1.0
- number of revertants/plate (M ± SD) (S. typhimurium TA102; TA102 -S9, 0.5 pmol/plate): 247 ± 18 revertants/plate
- MI (S. typhimurium TA102; TA102 -S9, 5 pmol/plate): 0.9
- number of revertants/plate (M ± SD) (S. typhimurium TA102; TA102 -S9, 5 pmol/plate): 240 ± 8 revertants/plate
- MI (S. typhimurium TA102; TA102 -S9, 50 pmol/plate): 0.8
- number of revertants/plate (M ± SD) (S. typhimurium TA102; TA102 -S9, 50 pmol/plate): 215 ± 27 revertants/plate
- MI (S. typhimurium TA102; [18]): 0.9
- number of revertants/plate (M ± SD) (S. typhimurium TA102; [18]): 222 ± 30 revertants/plate
- MI (S. typhimurium TA102; [19]): 0.8
- number of revertants/plate (M ± SD) (S. typhimurium TA102; [19]): 198 ± 8 revertants/plate
- MI (S. typhimurium TA102; [20]): 0.8
- number of revertants/plate (M ± SD) (S. typhimurium TA102; [20]): 196 ± 20 revertants/plate
- MI (S. typhimurium TA102; [21]): 0.8
- number of revertants/plate (M ± SD) (S. typhimurium TA102; [21]): 207 ± 5 revertants/plate
- binding affinity for ERβ (ERβ): 87%
- concentration of maximum proliferative activity in MCF-7 cells (MCF-7 cells [3]): 10^–6 M
- MI (S. typhimurium TA98; TA98 +S9, 0.5 pmol/plate): 1.1
- number of revertants/plate (M ± SD) (S. typhimurium TA98; TA98 +S9, 0.5 pmol/plate): 26 ± 13 revertants/plate
- MI (S. typhimurium TA98; TA98 +S9, 5 pmol/plate): 1.0
- number of revertants/plate (M ± SD) (S. typhimurium TA98; TA98 +S9, 5 pmol/plate): 23 ± 14 revertants/plate
- MI (S. typhimurium TA98; TA98 +S9, 50 pmol/plate): 1.2
- number of revertants/plate (M ± SD) (S. typhimurium TA98; TA98 +S9, 50 pmol/plate): 28 ± 16 revertants/plate
- MI (S. typhimurium TA98; TA98 +S9, 5 × 10^–2 pmol/plate): 1.2
- number of revertants/plate (M ± SD) (S. typhimurium TA98; TA98 +S9, 5 × 10^–2 pmol/plate): 28 ± 5 revertants/plate
- MI (S. typhimurium TA98; TA98 +S9, 5 × 10^–3 pmol/plate): 1.2
- number of revertants/plate (M ± SD) (S. typhimurium TA98; TA98 +S9, 5 × 10^–3 pmol/plate): 28 ± 10 revertants/plate
- MI (S. typhimurium TA98; TA98 +S9, 5 × 10^–4 pmol/plate): 1.0
- number of revertants/plate (M ± SD) (S. typhimurium TA98; TA98 +S9, 5 × 10^–4 pmol/plate): 24 ± 8 revertants/plate
- MI (S. typhimurium TA98; TA98 +S9, 5 × 10^–5 pmol/plate): 0.8
- number of revertants/plate (M ± SD) (S. typhimurium TA98; TA98 +S9, 5 × 10^–5 pmol/plate): 19 ± 6 revertants/plate
- MI (S. typhimurium TA98; TA98 -S9, 0.5 pmol/plate): 0.7
- number of revertants/plate (M ± SD) (S. typhimurium TA98; TA98 -S9, 0.5 pmol/plate): 15 ± 1 revertants/plate
- MI (S. typhimurium TA98; TA98 -S9, 5 pmol/plate): 0.8
- number of revertants/plate (M ± SD) (S. typhimurium TA98; TA98 -S9, 5 pmol/plate): 18 ± 6 revertants/plate
- MI (S. typhimurium TA98; TA98 -S9, 50 pmol/plate): 0.6
- number of revertants/plate (M ± SD) (S. typhimurium TA98; TA98 -S9, 50 pmol/plate): 13 ± 4 revertants/plate
- MI (S. typhimurium TA98; TA98 -S9, 5 × 10^–2 pmol/plate): 0.7
- number of revertants/plate (M ± SD) (S. typhimurium TA98; TA98 -S9, 5 × 10^–2 pmol/plate): 16 ± 2 revertants/plate
- MI (S. typhimurium TA98; TA98 -S9, 5 × 10^–3 pmol/plate): 0.5
- number of revertants/plate (M ± SD) (S. typhimurium TA98; TA98 -S9, 5 × 10^–3 pmol/plate): 11 ± 1 revertants/plate
- MI (S. typhimurium TA98; TA98 -S9, 5 × 10^–4 pmol/plate): 0.6
- number of revertants/plate (M ± SD) (S. typhimurium TA98; TA98 -S9, 5 × 10^–4 pmol/plate): 13 ± 6 revertants/plate
- MI (S. typhimurium TA98; TA98 -S9, 5 × 10^–5 pmol/plate): 0.7
- number of revertants/plate (M ± SD) (S. typhimurium TA98; TA98 -S9, 5 × 10^–5 pmol/plate): 15 ± 4 revertants/plate
- mutagenic activity in Ames assays (S. typhimurium): No mutagenic activity
- binding affinity for ERα (ERα): 4%

Reference: PMC8851455 (ACS Omega, 2022)
